Measured values: ChEMBL document CHEMBL5678802, “Small-molecule p21-activated kinase inhibitor PF-3758309 is a potent inhibitor of oncogenic signaling and tumor growth” (Proc Natl Acad Sci U S A, 2010)
Active and inactive are the calls of the source. The rule behind the calls is not given here.

Assays:
[1] = target: Serine/threonine-protein kinase PAK 6 (Homo sapiens, UniProt Q9NQU5); experiment: Inhibition of PAK6 (unknown origin) using EVPRRKSLVGTPYWM peptide as substrate assessed as inhibition constant in presence of ATP by biochemical assay
How it was run: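 PAK6 kinase domain activity coupled to NADH oxidation via pyruvate kinase/lactate dehydrogenase (2 mM phosphoenolpyruvate, 0.33 mM NADH, 15 units/mL each PK and LDH) in 50 mM Hepes pH 7.5, 1 mM DTT, 5 mM MgCl2, 0.5 mM peptide 7, 0.072 mM ATP. Initial rates by linear least-squares regression; Ki from competitive or tight-binding inhibition fits.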

NCI-H1666 = experiment: Antiproliferative activity against human NCI-H1666 cells assessed as inhibition of cell proliferation incubated for 3 days by CellTiter-Glo Luminescent Cell Viability Assay; type: functional, cell-based; details: NCI-H1666, 72 h
How it was run: (§1)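 Cells of each line were plated in 384-well plates on day 1 and exposed to compound from day 2 for 3 days. On day 5 all medium was aspirated. Viable cell number was read by CellTiter-Glo luminescence, which quantifies cellular ATP.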

NCI-H2087 = experiment: Antiproliferative activity against human NCI-H2087 cells assessed as inhibition of cell proliferation incubated for 3 days by CellTiter-Glo Luminescent Cell Viability Assay; type: functional, cell-based; details: NCI-H2087, 72 h; how it was run: as §1
NCI-H226 = experiment: Antiproliferative activity against human NCI-H226 cells assessed as inhibition of cell proliferation incubated for 3 days by CellTiter-Glo Luminescent Cell Viability Assay; type: functional, cell-based; details: NCI-H226, 72 h; how it was run: as §1
CFPAC-1 = experiment: Antiproliferative activity against human CFPAC-1 cells assessed as inhibition of cell proliferation incubated for 3 days by CellTiter-Glo Luminescent Cell Viability Assay; type: functional, cell-based; details: CFPAC-1, 72 h
How it was run: (§2)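 Cancer cell lines seeded in 384-well plates on day 1; compound added on day 2 and left for 3 days. On day 5 all medium was aspirated, and viable cells were quantified by CellTiter-Glo luminescence, which measures cellular ATP. Dose-dependent effects on proliferation were determined.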

COLO 205 = experiment: Inhibition of anchorage independent cell growth in human COLO 205 cells incubated for 6 days by Alamar blue reagent based fluorescence plate reader analysis; type: functional; details: COLO 205, 144 h
How it was run: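 Soft-agar colony formation: bottom layer 0.5% agar (2× DMEM with 1% agarose, 1:1), top layer 0.35% agar holding 4,000 cells; layers set 20–30 min at room temperature, then 1× DMEM containing compound added on top. Incubated 6 days; Alamar blue added and fluorescence read at 540 nm.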

ZR-75-1 = experiment: Antiproliferative activity against human ZR-75-1 cells assessed as inhibition of cell proliferation incubated for 3 days by CellTiter-Glo Luminescent Cell Viability Assay; type: functional, cell-based; details: ZR-75-1, 72 h; how it was run: as §1
MDA-MB-468 = experiment: Antiproliferative activity against human MDA-MB-468 cells assessed as inhibition of cell proliferation incubated for 3 days by CellTiter-Glo Luminescent Cell Viability Assay; type: functional, cell-based; details: MDA-MB-468, 72 h; how it was run: as §2
BT-474 = experiment: Antiproliferative activity against human BT-474 cells assessed as inhibition of cell proliferation incubated for 3 days by CellTiter-Glo Luminescent Cell Viability Assay; type: functional, cell-based; details: BT-474, 72 h; how it was run: as §2
BT-20 = experiment: Antiproliferative activity against human BT-20 cells assessed as inhibition of cell proliferation incubated for 3 days by CellTiter-Glo Luminescent Cell Viability Assay; type: functional, cell-based; details: BT-20, 72 h; how it was run: as §2
[2] = target: T1, AMP-activated protein kinase (AMPK) alpha-1/beta-1/gamma-1 (Homo sapiens, UniProt P54619+Q13131+Q9Y478); experiment: Inhibition of human AMPK alpha1/beta1/gamma1 assessed as inhibition constant in presence of ATP; type: protein-complex assay
[3] = target: Serine/threonine-protein kinase Chk2 (Homo sapiens, UniProt O96017); experiment: Inhibition of human CHK2 in presence of ATP
[4] = target: T2, cGMP-dependent protein kinase 1 (Homo sapiens, UniProt Q13976); experiment: Inhibition of human PRKG1 in presence of ATP
T2 sequence (Q13976 whole entry): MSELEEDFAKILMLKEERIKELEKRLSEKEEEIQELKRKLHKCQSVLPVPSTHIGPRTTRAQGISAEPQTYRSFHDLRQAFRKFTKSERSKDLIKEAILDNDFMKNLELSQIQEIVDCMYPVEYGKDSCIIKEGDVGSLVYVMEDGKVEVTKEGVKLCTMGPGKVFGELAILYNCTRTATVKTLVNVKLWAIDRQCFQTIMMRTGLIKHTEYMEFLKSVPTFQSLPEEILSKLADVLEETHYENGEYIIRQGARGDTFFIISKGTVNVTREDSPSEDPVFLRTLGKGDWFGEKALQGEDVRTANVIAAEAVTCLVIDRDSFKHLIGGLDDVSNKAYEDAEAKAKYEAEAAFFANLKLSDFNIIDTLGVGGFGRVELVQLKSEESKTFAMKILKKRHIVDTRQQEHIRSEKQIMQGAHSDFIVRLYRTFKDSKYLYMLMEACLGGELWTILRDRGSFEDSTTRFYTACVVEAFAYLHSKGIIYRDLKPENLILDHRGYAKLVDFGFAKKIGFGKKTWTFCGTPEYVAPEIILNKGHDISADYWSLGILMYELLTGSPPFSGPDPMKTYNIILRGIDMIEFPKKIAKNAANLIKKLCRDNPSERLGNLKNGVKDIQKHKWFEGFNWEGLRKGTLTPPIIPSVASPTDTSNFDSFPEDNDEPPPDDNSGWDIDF

[5] = target: T1, AMP-activated protein kinase (AMPK) alpha-1/beta-1/gamma-1; experiment: Inhibition of human AMPK alpha1/beta1/gamma1 in presence of ATP by cellular assay; type: protein-complex assay
HCT-116 [6] = experiment: Induction of cell cycle arrest in human HCT-116 cells assessed as accumulation of cells at S phase at 100 nM measured after 48 hrs by fluorescence activated cell sorter analysis (reference value: 26.15%); type: functional
[7] = Inhibition of YFP/YFP variant coding sequence fused PAK4/cofilin (unknown origin) expressed in HEK293 cells incubated for 8 to 24 hrs by fluorescence based analysis; type: cell-based, Homo sapiens
[8] = target: Tumour suppressor p53/oncoprotein Mdm2 (Homo sapiens, UniProt P04637+Q00987); experiment: Inhibition of YFP/YFP variant coding sequence fused p53/Mdm2 (unknown origin) expressed in HEK293 cells incubated for 8 to 24 hrs by fluorescence based analysis; type: cell-based
M24met = experiment: Antitumor activity against human M24met cells xenografted in nude mouse assessed as tumor growth inhibition at 7.5 mg/kg, po administered once daily for 9 to 18 days relative to control; type: functional; details: time 9-18 day, read-out: TGI
HCT-116 [9] = experiment: Antitumor activity against human HCT-116 cells xenografted in nude mouse assessed as tumor growth inhibition at 0.12 mg/kg administered via pump for 9 days relative to control; type: functional; details: HCT-116, 216 h, time 9 day, read-out: TGI
HCT-116 [10] = experiment: Antitumor activity against human HCT-116 cells xenografted in nude mouse assessed as reduction in BAD phosphorylation at S136 residue at 15 to 150 mg/kg/day administered via pump for 18 hrs by Reverse-Phase protein array analysis; type: functional, organism-based; details: dose 15-150 mg/kg/day
[11] = target: Serine/threonine-protein kinase PAK 4 (Homo sapiens, UniProt O96013); details: dose 50.0 µM
Serine/threonine-protein kinase PAK 4, sequence (O96013 whole entry, looked up): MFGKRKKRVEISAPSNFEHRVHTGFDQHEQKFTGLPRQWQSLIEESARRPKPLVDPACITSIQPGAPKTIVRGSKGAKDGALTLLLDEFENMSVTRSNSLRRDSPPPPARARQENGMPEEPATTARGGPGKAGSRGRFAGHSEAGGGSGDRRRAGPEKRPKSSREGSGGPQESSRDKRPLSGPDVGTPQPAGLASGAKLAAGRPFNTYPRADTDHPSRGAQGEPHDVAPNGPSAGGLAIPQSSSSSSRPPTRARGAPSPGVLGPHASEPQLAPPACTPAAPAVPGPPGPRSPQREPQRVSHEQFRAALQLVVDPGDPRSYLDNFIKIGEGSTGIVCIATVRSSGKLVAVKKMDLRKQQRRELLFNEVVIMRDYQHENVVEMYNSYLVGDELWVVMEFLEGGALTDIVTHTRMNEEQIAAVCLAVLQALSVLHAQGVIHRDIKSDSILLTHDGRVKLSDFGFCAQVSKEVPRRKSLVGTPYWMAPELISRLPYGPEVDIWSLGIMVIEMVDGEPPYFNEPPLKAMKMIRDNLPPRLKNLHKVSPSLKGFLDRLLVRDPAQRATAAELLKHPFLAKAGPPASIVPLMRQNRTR

T1 sequence (P54619 whole entry): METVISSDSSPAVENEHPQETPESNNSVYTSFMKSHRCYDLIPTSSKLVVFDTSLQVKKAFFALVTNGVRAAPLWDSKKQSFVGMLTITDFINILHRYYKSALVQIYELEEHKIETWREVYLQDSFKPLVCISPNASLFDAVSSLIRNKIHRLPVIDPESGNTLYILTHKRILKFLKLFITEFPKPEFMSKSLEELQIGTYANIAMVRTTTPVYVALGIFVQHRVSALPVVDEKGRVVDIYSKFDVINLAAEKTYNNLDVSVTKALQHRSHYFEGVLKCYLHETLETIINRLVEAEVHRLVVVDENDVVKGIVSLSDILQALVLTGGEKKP
T1 sequence (Q9Y478 whole entry): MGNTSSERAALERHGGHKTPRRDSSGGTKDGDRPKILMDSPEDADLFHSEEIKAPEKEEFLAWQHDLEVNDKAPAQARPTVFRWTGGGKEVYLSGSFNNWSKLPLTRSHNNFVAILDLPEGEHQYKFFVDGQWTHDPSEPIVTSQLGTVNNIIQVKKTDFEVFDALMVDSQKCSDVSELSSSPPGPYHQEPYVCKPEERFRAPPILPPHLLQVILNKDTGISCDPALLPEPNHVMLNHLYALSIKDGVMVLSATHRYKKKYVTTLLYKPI
T1 sequence (Q13131 whole entry): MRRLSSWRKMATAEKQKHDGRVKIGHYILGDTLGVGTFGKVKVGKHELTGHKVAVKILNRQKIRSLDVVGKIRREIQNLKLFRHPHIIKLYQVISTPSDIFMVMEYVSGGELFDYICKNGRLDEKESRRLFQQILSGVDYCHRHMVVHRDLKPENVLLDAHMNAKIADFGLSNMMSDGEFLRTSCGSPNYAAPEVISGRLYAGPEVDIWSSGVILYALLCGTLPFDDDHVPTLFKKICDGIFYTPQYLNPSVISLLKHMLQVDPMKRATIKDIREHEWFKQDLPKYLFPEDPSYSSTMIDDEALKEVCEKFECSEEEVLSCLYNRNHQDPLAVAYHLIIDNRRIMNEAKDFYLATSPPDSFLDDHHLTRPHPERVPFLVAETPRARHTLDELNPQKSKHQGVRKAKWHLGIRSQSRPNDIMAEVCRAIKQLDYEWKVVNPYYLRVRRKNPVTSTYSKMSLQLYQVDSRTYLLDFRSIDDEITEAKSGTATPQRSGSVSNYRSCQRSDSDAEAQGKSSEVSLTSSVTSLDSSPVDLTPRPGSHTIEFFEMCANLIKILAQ
Serine/threonine-protein kinase Chk2, sequence (O96017 whole entry): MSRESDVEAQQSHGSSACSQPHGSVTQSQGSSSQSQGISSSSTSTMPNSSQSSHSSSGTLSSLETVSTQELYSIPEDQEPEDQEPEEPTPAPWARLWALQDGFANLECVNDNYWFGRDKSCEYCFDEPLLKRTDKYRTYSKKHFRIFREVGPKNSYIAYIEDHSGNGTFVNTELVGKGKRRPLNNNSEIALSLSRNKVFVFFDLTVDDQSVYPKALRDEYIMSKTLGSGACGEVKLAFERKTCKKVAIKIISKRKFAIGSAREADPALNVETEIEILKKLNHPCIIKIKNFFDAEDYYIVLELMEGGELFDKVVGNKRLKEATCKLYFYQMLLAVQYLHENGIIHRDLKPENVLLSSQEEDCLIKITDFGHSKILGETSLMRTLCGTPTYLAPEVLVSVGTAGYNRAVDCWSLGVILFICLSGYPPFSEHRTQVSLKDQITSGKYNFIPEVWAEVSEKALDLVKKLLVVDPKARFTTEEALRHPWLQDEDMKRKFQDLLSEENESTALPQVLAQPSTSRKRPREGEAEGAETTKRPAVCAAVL
Serine/threonine-protein kinase PAK 6, sequence (Q9NQU5 whole entry, the tested form may be a part): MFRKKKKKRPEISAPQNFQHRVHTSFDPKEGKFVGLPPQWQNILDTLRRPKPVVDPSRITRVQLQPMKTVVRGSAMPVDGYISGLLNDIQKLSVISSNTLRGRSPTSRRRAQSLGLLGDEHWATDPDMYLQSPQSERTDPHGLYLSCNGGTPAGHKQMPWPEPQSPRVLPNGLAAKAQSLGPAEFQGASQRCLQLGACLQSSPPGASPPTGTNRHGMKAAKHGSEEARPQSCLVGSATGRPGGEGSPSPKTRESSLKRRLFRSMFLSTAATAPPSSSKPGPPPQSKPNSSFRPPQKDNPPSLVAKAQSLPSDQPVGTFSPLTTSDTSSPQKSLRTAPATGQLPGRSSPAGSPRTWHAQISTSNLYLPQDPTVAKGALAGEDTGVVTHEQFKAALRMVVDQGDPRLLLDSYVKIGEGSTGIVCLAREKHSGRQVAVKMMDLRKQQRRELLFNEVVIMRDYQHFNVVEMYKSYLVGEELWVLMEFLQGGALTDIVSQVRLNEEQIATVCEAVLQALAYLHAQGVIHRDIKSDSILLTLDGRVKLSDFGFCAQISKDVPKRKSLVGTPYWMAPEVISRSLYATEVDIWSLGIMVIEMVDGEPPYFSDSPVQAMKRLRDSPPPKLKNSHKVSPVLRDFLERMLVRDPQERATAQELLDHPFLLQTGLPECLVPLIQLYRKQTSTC
Tumour suppressor p53/oncoprotein Mdm2, sequence (P04637 whole entry, looked up, stated change not applied, the tested form may be a part): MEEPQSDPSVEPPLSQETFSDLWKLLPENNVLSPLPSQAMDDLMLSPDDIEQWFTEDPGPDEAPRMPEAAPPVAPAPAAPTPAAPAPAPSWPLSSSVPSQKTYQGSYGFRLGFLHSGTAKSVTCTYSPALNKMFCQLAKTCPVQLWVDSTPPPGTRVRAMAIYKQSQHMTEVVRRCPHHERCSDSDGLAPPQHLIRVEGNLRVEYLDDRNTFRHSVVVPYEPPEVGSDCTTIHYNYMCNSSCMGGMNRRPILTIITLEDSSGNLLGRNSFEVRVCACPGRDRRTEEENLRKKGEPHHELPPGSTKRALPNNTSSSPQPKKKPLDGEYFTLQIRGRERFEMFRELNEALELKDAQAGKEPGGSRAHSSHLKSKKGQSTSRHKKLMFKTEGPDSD
Tumour suppressor p53/oncoprotein Mdm2, sequence (Q00987 whole entry, looked up, stated change not applied, the tested form may be a part): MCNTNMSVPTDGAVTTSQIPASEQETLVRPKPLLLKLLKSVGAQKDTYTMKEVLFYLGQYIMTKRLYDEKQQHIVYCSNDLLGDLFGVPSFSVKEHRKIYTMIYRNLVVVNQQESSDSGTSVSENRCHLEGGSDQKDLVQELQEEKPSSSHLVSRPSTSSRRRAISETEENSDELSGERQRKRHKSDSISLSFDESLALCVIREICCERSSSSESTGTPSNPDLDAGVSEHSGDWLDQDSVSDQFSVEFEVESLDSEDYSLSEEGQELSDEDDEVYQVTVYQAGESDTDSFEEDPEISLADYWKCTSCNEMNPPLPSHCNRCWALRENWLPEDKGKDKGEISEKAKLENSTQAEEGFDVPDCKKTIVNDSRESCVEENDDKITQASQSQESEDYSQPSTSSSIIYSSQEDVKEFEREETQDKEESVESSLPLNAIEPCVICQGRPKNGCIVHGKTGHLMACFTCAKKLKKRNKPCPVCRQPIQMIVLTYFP

Cc1nc(Nc2n[nH]c3c2CN(C(=O)N[C@H](CN(C)C)c2ccccc2)C3(C)C)c2sccc2n1 [PF-03758309] gave a Ki [1] of 17.1 nM, an IC50 (NCI-H1666) of 3.8 nM and an IC50 (NCI-H2087) of 4.3 nM. For the same compound, the IC50 (NCI-H226) was 9.3 nM, the IC50 (CFPAC-1) was 1320 nM and the IC50 (COLO 205) was 140 nM. The IC50 (ZR-75-1) was 0.49 nM, the IC50 (MDA-MB-468) was 0.63 nM and the IC50 (BT-474) was 1.8 nM. For the same compound, the IC50 (BT-20) was 81.7 nM, the Ki [2] was 5 nM and the IC50 [3] was 13 nM. For the same compound, the IC50 [4] was 34 nM, the IC50 [5] was 40 nM and the Activity (HCT-116 [6]) was 14.37%. For the same compound, the IC50 [7] was 10.4 nM, the IC50 [8] was 5.6 nM and the inhibition in vivo at 7.5 mg/kg (M24met) was 49%. For the same compound, the inhibition in vivo at 0.12 mg/kg (HCT-116 [9]) was 16%, the Activity (HCT-116 [10]) was “Active” and the deltaH [11] was -5 kcal/mol.
